Assays:
[1] = target: High affinity nerve growth factor receptor (Homo sapiens, UniProt P04629); experiment: Inhibition of human TrkA (440 to end residues) using KKKSPGEYVNIEFG as substrate measured after 40 mins in presence of [gamma33P]ATP by scintillation counting method
Outline: (§1)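 Eurofins radiometric kinase assay run at ATP equal to Km for each kinase. 9-point dose–response in duplicate gives the IC50.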

[2] = target: T1, Serine/threonine-protein kinase TBK1 (Homo sapiens, UniProt Q9UHD2); experiment: Displacement of tracer K5 from NLuc fused TBK1 (unknown origin) expressed in HEK293 cells by NanoBRET assay; format: cell-based
T1 sequence (Q9UHD2 whole entry): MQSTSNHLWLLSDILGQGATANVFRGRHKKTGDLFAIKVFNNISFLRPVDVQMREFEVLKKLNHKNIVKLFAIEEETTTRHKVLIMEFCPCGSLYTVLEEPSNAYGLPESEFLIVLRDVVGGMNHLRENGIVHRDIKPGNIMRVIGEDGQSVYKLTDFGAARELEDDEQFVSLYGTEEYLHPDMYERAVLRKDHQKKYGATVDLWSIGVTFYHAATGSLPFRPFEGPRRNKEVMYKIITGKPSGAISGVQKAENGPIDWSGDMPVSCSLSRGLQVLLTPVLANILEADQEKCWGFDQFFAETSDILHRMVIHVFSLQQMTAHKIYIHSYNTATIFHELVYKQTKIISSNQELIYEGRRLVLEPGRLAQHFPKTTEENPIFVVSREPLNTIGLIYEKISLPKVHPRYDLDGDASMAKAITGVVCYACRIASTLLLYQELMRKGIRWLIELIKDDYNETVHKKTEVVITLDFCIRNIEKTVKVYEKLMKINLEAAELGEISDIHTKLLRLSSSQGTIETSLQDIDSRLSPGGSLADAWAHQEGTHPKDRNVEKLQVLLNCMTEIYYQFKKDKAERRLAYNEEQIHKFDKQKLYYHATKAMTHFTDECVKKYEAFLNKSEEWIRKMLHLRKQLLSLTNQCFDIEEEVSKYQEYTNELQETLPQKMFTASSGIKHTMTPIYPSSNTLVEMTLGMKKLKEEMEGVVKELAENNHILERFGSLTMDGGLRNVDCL
Outline: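 HEK293 cells grown in DMEM with 10% FBS at 37 °C, 5% CO2. NanoBRET assay run in dose–response per manufacturer's protocol with tracer K-5 at 0.5 μM. SEM calculated for assays run more than once.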

[3] = target: T2, Inhibitor of nuclear factor kappa-B kinase subunit epsilon (Homo sapiens, UniProt Q14164); experiment: Inhibition of full length recombinant human IKKepsilon using casein as substrate incubated for 40 mins in presence of [gamma-33P-ATP] by radiometric scintillation assay; outline: as §1
T2 sequence (Q14164 whole entry): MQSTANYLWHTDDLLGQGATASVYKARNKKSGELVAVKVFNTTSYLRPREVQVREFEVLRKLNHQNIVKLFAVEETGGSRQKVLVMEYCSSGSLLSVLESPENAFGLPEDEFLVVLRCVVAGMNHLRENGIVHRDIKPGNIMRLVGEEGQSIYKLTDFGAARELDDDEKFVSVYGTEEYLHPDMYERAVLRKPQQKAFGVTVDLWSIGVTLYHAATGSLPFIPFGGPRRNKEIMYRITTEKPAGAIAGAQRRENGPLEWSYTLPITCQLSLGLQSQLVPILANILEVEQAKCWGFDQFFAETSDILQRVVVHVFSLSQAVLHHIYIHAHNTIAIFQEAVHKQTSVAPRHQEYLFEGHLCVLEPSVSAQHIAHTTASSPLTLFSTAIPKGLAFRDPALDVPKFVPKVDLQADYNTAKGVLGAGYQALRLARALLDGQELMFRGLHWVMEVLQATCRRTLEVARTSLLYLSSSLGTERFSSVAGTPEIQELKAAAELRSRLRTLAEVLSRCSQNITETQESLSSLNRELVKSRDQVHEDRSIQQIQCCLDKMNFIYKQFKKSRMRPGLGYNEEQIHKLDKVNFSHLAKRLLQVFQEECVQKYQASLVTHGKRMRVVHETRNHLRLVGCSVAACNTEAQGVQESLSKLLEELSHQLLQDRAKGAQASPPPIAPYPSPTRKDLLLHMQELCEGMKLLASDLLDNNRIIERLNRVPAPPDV

[4] = target: Tyrosine-protein kinase JAK2 (Homo sapiens) (UniProt O60674); experiment: Inhibition of recombinant human JAK2 (808 to end residues) using KTFCGTPEYLAPEVRREPRILSEEEQEMFRDFDYIADWC as substrate at 1 uM incubated for 40 mins in presence of [gamma-33P-ATP] by radiometric scintillation assay relative to control
Outline: (§2)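 Eurofins radiometric kinase assay with ATP at Km for each kinase. Compound was tested at a single 1 μM concentration in duplicate, and the result is reported as percent of control.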

[5] = target: T3, BMP-2-inducible protein kinase (Homo sapiens, UniProt Q9NSY1); experiment: Inhibition of 1recombinant human BMP2K using myelin basic protein as substrate incubated for 120 mins in presence of [gamma-33P-ATP] by radiometric scintillation assay
[6] = target: Serine/threonine-protein kinase SIK2 (Homo sapiens, UniProt Q9H0K1); experiment: Inhibition of recombinant human SIK2 (1 to 276 residues) using KKKVSRSGLYRSPSMPENLNRPR as substrate measured after 40 mins in presence of [gamma33P]ATP by radiometric scintillation counting method; outline: as §1
[7] = target: Bone morphogenetic protein receptor type-1B (Homo sapiens, UniProt O00238); experiment: Inhibition of recombinant human BMPR1B (148 to end residues) using casein as substrate incubated for 40 mins in presence of [gamma-33P-ATP] by radiometric scintillation assay
Outline: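 Eurofins radiometric enzymatic assay with ATP at Km for each kinase. IC50 was derived from a 9-point dose–response curve run in duplicate.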

[8] = target: T4, Serine/threonine-protein kinase 17A (Homo sapiens) (UniProt Q9UEE5); experiment: Inhibition of full length recombinant human DRAK1 using KKLNRTLSFAEPG as substrate at 1 uM incubated for 40 mins in presence of [gamma-33P-ATP] by radiometric scintillation assay relative to control; outline: as §2
T4 sequence (whole entry): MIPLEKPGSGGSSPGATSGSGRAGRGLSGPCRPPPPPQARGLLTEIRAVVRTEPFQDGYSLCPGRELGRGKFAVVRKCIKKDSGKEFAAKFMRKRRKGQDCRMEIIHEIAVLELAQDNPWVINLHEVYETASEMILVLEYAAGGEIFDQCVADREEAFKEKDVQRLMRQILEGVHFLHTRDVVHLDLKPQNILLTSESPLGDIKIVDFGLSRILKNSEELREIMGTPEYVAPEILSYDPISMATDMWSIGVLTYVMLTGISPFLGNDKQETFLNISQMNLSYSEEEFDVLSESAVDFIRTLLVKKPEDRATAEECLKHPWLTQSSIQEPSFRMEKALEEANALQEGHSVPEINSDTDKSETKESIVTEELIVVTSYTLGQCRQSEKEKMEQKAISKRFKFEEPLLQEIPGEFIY

[9] = target: T3, BMP-2-inducible protein kinase; experiment: Residual activity of human BMP2K at 1 uM using peptide as substrate incubated for 120 mins in presence of [gamma-33P-ATP] by radiometric scintillation assay relative to control

Sequence of High affinity nerve growth factor receptor (P04629 whole entry): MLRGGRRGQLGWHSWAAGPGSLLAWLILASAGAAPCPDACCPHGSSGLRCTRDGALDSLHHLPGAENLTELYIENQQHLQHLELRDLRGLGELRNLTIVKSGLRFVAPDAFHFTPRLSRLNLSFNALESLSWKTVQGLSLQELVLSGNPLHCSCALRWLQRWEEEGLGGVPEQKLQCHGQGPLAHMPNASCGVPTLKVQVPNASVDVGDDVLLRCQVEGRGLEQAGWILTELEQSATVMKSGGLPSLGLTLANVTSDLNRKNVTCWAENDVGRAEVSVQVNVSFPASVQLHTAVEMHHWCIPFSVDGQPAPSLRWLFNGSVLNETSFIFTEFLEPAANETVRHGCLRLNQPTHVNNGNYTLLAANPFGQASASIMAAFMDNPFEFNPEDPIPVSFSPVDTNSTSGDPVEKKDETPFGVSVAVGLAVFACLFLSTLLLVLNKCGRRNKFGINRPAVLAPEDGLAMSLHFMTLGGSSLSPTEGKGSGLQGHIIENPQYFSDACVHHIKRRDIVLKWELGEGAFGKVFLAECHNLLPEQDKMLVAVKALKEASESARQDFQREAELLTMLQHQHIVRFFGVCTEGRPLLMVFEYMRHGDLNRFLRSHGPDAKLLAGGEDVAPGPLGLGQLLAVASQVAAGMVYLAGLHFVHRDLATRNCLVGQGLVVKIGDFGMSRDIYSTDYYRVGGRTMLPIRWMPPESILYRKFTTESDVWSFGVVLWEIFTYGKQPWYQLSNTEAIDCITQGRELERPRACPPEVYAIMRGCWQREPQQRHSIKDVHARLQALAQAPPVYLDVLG
Sequence of Tyrosine-protein kinase JAK2 (Homo sapiens) (O60674 whole entry): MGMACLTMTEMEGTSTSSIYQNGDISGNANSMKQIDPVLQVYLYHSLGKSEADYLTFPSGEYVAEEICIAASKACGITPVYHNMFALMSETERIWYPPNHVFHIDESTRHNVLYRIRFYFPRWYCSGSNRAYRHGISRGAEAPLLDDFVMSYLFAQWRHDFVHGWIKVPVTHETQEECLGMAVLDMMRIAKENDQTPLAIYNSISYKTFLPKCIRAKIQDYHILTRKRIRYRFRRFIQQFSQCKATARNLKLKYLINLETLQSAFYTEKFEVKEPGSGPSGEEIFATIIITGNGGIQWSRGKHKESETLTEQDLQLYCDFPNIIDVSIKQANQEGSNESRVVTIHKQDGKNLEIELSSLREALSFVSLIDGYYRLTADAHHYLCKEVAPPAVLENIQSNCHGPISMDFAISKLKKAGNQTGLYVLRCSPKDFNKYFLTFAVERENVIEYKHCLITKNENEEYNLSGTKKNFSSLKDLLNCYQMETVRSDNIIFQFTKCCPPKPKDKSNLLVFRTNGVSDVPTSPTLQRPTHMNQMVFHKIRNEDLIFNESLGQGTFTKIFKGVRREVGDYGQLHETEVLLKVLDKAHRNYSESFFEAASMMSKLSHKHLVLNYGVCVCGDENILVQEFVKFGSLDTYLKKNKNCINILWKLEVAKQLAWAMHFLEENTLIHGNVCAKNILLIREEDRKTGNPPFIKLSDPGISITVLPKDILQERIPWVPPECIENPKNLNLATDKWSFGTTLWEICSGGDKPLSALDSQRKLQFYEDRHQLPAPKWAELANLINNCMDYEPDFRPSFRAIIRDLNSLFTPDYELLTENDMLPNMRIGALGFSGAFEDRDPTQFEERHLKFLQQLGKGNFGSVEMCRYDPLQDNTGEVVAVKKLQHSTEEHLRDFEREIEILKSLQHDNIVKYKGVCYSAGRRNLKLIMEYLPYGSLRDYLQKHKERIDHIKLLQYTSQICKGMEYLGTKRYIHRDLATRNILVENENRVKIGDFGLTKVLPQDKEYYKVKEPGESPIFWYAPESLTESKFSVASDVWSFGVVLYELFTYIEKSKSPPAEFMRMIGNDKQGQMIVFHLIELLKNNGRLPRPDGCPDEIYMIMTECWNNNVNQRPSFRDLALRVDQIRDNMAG
T3 sequence (Q9NSY1 whole entry, looked up, the tested form may be a part): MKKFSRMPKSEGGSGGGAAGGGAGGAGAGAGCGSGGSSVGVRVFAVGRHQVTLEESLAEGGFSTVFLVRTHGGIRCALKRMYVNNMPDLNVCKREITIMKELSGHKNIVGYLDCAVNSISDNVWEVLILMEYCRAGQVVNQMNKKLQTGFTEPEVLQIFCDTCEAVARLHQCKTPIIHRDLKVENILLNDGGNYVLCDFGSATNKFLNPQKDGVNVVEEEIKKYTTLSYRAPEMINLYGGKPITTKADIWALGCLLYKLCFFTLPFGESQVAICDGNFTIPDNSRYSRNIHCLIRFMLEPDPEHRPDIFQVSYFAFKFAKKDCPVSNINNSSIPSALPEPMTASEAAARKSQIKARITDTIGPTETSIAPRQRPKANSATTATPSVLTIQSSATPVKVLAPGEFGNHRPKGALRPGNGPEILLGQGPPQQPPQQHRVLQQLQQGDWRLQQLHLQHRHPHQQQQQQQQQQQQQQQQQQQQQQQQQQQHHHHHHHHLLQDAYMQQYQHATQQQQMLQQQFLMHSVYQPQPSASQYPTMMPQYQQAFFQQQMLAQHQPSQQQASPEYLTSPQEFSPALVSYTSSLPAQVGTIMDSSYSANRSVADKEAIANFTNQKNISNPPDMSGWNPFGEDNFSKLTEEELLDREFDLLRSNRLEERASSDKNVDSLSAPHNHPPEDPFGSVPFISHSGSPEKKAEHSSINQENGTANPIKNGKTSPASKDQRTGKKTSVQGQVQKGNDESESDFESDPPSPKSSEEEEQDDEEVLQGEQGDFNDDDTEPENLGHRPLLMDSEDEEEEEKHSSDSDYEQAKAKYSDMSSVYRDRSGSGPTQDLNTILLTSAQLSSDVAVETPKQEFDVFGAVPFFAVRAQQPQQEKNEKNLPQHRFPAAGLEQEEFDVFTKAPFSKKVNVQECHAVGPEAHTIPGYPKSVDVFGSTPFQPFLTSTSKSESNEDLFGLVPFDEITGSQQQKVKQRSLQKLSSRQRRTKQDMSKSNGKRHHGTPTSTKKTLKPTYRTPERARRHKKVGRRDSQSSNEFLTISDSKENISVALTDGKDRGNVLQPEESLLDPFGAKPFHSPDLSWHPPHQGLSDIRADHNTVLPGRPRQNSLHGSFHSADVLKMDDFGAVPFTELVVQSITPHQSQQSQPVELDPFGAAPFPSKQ
Sequence of Bone morphogenetic protein receptor type-1B (O00238 whole entry): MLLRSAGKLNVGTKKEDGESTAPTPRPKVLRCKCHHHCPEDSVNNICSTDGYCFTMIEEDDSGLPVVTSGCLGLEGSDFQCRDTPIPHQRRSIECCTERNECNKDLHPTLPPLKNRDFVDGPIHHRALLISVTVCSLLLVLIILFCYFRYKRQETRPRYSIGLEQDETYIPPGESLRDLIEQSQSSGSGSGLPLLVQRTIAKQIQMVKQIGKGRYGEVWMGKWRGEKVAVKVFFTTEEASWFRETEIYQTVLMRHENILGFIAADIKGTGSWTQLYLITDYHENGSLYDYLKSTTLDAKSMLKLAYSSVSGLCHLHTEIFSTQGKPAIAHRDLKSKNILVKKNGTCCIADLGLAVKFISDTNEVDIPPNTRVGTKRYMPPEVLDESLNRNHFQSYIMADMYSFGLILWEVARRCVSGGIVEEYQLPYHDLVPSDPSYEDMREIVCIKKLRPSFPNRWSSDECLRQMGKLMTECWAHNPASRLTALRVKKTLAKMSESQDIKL
Sequence of Serine/threonine-protein kinase SIK2 (Q9H0K1 whole entry, the tested form may be a part): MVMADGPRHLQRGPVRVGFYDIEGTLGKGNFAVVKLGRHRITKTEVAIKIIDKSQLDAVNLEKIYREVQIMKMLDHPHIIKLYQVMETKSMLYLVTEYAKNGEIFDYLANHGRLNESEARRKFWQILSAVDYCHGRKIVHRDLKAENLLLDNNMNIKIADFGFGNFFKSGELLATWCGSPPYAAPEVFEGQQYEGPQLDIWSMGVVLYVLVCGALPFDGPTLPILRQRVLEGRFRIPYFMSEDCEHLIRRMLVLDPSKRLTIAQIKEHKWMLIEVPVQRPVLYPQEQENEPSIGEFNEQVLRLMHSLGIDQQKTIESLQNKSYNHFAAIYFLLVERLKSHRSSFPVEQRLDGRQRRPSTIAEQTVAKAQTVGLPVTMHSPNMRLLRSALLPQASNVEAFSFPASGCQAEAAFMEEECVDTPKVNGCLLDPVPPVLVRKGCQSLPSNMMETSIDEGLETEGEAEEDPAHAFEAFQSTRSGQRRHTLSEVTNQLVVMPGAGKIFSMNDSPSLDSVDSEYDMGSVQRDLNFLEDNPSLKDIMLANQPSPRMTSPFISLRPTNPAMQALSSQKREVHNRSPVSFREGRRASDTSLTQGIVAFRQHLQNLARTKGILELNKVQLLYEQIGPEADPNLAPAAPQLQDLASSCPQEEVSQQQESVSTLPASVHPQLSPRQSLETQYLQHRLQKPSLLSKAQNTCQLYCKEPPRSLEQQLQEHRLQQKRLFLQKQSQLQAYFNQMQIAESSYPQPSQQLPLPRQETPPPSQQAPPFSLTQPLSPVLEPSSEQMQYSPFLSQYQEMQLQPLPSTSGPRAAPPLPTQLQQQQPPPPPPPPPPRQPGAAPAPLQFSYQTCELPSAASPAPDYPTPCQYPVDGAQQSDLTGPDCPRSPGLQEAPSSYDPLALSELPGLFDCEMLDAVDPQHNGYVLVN

SMILES | IC50 [1] | IC50 [2] | IC50 [3] | % control [4] | IC50 [5] | IC50 [6] | IC50 [7] | % control [8] | % control [9]
NS(=O)(=O)c1ccc(CNc2nc(Nc3cccc(CN4CCOCC4)c3)ncc2C2CC2)cc1 | 153 nM | 2.05 µM | 1310 nM | 87% | – | – | – | – | –
NS(=O)(=O)c1ccc(CNc2nc(Nc3cccc(CN4CCOCC4)c3)ncc2Br)cc1 | 158 nM | > 10 µM | – | 3% | – | – | – | – | –
NS(=O)(=O)c1ccc(CNc2nc(Nc3cccc(NC(=O)N4CCCC4)c3)ncc2Br)cc1 | 283 nM | 6.17 µM | – | 12% | 488 nM | – | – | – | –
c1cc(CN2CCOCC2)cc(Nc2nccc(NCCc3cnc[nH]3)n2)c1 | – | > 10 µM | – | 81% | – | 185 nM | 9.03 µM | 78% | 58%
